Compounds with a hit are over-represented: about 5.2% of the library has one in this group of screens.
Ecoli WT expand: E. coli BW25113 growth inhibition, expanded screen | OD600 absorbance | growth inhibition, % at 100 µM | 98,000 tested, 0.15% active | AID 710;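 active = growth inhibition above about 50% at one test dose, limit read from the data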;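 note: growth measured after 20 h incubation at 37 °C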
AP ELISA ortho: alternative pathway complement inhibition, orthogonal assay; Human serum alternative complement pathway, LPS-coated ELISA, C3 deposition; tested in compound mixtures; inhibition, % at 5 µM; 62,000 tested, 0.08% active; AID 1235;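 active = inhibition above 30% in each of the two pooled mixtures holding the compound, so the lower value exceeds 30%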;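 note: 0% = serum in Mg-EGTA without compound and 100% = EDTA serum blank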
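Test system: human serum complement alternative pathway, C3 deposition onto LPS / Medium: Mg2+-EGTA GVB++ buffer containing human serum at 1:15 dilution / Probe or stimulus: Plate-bound LPS / Times: 1 h at 37 °C / Signal: ELISA with HRP anti-human C3 antibody, TMB substrate, absorbance 450 nm / Measure: percent inhibition / Repeats: two pool placements per compound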
WNV NS2B-NS3 inh: WNV NS2B-NS3 proteinase inhibition; P06935; WNV NS2B-NS3 protease, fluorogenic substrate Ex360/Em465; hits give low values; z-score (no concentration beside the values); 65,000 tested, 0.18% active; in the data active = z-score below about -3
Target sequence (P06935 1371-1501 limits assumed): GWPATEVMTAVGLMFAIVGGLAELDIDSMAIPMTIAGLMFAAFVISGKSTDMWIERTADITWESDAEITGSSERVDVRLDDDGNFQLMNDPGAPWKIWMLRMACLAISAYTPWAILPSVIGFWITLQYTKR
Target sequence (P06935 1502-1679 limits assumed): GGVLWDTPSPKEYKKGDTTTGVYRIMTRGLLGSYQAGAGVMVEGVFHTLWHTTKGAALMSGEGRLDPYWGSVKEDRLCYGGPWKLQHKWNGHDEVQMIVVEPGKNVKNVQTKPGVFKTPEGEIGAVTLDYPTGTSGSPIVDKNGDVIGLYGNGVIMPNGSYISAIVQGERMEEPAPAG
tolC growth inh: E. coli tolC mutant growth inhibition; 65,000 tested, 2.2% active; growth inhibition, % at 10 µM (by protocol); E. coli BW25113 tolC mutant growth, OD615;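 active = growth inhibition at or above a cutoff equal to the mean over every tested compound plus 3 SD, cut at about 60% in these data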;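 note: growth measured after 20 h incubation at 37 °C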
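Test system: E. coli BW25113 ΔtolC::kan bacteria | Medium: Kanamycin-containing LB broth (50 µg/mL) | Dosing: One dose of 10 µM final | Times: 20 h incubation with compound, 37 °C | Detection: Optical density read at 615 nm | Read-out basis: Percent growth inhibition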
M1 agonist: M1 muscarinic receptor agonism; CHO-M1 cells, Fluo-4 calcium fluorescence, agonist mode; hits give high values; B-score at 10 µM; 64,000 tested, 3% active;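 active = fluorescence rise, raw or as B-score row- and column-corrected plate score, outside the 99.7% band of its plate's samples, either direction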
M1 antag: M1 muscarinic receptor (rat) antagonism; CHO-M1 cells, Fluo-4 calcium, ACh EC80 antagonist mode; hits give low values; B-score at 10 µM; 64,000 tested, 3.4% active; AID 628;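 active = calcium fluorescence response, raw or row-and-column corrected B-score, differing from the plate sample mean either way at a set confidence level, mostly lower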
M1 antag confirm: confirmation of rat M1 muscarinic receptor antagonists; shares compounds with M1 antag; CHO-M1 cells, Fluo-4 calcium, ACh EC80 antagonism; hits give low values; calcium response (max-min fluorescence) at 10 µM; 1,700 tested, 43% active; AID 677;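 active = calcium response below the same-plate mean of wells given acetylcholine alone at its 80%-effect dose, minus 3 SD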;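 note: raw fluorescence intensity difference in arbitrary instrument units and not normalized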
mGluR4 antag: selectivity test for M1 antagonists: human mGluR4 receptor; CHO-mGluR4 calcium flux, Fluo-4 fluorescence, glutamate EC80; hits give low values; shares compounds with M1 antag; AID 678; 1,700 tested, 0.9% active; fluorescence response (max-min) at 10 µM;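 active = fluorescence response below the plate's average for near-maximal glutamate wells, less 3 SD of those wells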;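 note: raw unnormalized fluorescence span taken in the window right after glutamate addition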
Active calls of the source: *; / = no result shown.

SMILES | Ecoli WT expand | AP ELISA ortho | WNV NS2B-NS3 inh | tolC growth inh | M1 agonist | M1 antag | M1 antag confirm | mGluR4 antag
CN1/C(=C\C(=O)c2cccs2)Sc2ccccc21 | 3 | -3 | -0.8 | 68* | -1.1 | -6.5* | 545 | 179
O=C(CSc1nc(C2CC2)nc2ccccc12)NCc1ccc2c(c1)OCO2 | 3 | / | / | / | / | / | / | /
CCOc1ccc(NC(=O)c2oc3ccccc3c2NC(=O)C2CC2)cc1 | / | 17 | 1.5 | -11 | -0.06 | 0.049 | / | /
COc1ccc(N2CCN(C(=O)CCCn3c(=S)[nH]c4cc5c(cc4c3=O)OCO5)CC2)cc1 | -8 | 14 | -0.56 | -7 | -0.075 | 0.14 | / | /
c1ccc(Oc2cccc(NC3=NCCC3)c2)cc1 | 5 | 19 | 0.11 | 0 | -0.76 | -3.5* | 393* | 265
O=C(CN(c1ccccc1)S(=O)(=O)c1ccccc1)N1CCN(Cc2ccc3c(c2)OCO3)CC1 | -10 | 5 | 0.99 | 2 | -0.099 | -4.1* | 436* | 242
COc1ccc(-c2nnn(CC(=O)N(Cc3ccccc3Cl)C(C(=O)NCC3CCCO3)c3ccco3)n2)cc1OC (stereo not given) | -15 | / | / | / | / | / | / | /
COc1ccc(-c2[nH]c(-c3cccc(OC)c3)nc2SCC(=O)NCc2ccco2)cc1 | -23 | 12 | 0.21 | 67* | -1.1 | -3.1* | 574 | 210
Cc1ccc(Cn2c(NCCc3ccccc3)nc3c2c(=O)n(C)c(=O)n3C)cc1 | -3 | 6 | 0.91 | -15 | -1.1 | -0.36 | / | /
CCN1CCN(Cc2ccc(OCc3ccccc3)cc2)CC1 | -4 | 7 | 0.81 | -15 | -0.62 | -4.4* | 345* | 178
CSc1nc2ccccc2n1CC(=O)Nc1cc(C(F)(F)F)ccc1N1CCOCC1 | 5 | / | / | / | / | / | / | /
CCOc1cc(C(=O)N2CCN(c3ccc(C(C)=O)cc3)CC2)cc(OCC)c1OCC | 4 | 4 | 0.24 | 5 | 1.9 | -0.73 | / | /
O=C(CSCc1ccccc1)N1CCN(Cc2ccc3c(c2)OCO3)CC1 | / | / | 0.45 | -12 | 0.95 | -0.64 | / | /
O=C(c1c[nH]c2ccccc12)C(O)C(c1ccccc1)N1CCOCC1 (stereo not given) | 5 | 15 | -0.27 | -2 | -0.19 | 0.3 | / | /
O=C(NC(CSCc1ccccc1)C(=O)N/N=C/c1ccc(O)cc1O)c1ccc([N+](=O)[O-])cc1 (stereo not given) | 12 | / | / | / | / | / | / | /
CCCc1cc(=O)oc2cc(C)cc(OC(=O)c3ccco3)c12 | -7 | -5 | -0.25 | 13 | -0.29 | -2.9* | 551 | 205
CCCCN(CC)CCNc1c(N2CCN(C(=O)OCC)CC2)c(=O)c1=O | 5 | 11 | 0.06 | -10 | -0.0065 | -2.1* | 608 | 234
O=C(Nc1cccc(NC(=O)c2ccccc2[N+](=O)[O-])n1)c1ccccc1[N+](=O)[O-] | 4 | / | / | / | / | / | / | /
CC1=C(C(=O)Nc2ccc(C)cc2C)C(c2ccc(C)o2)NC(=O)N1 (stereo not given) | 1 | / | / | / | / | / | / | /
O=c1c2c3c(sc2nc2n1CCCCC2)CCCCC3 | -1 | -6 | -0.4 | 30 | -1.2 | -3.1* | 273* | 220
O=C(CSCc1cnn(-c2ccccc2)c1-n1cccc1)NCC1CCCO1 (stereo not given) | 7 | 1 | 0.92 | -1 | -0.6 | -0.2 | / | /
O=S(=O)(c1ccc(OCC(O)CN2CCC(Cc3ccccc3)CC2)cc1)N1CCOCC1 (stereo not given) | 0 | -12 | -0.23 | 9 | -0.38 | -1* | 458 | 212
COc1ccc(CCn2nnnc2C(c2ccc(Cl)cc2)N2CCN(C)CC2)cc1OC (stereo not given) | 6 | 4 | -0.84 | -22 | 0.047 | -3.1* | 630 | 258
Cc1cc(N2CCCN(C)CC2)nc2cc(Cl)ccc12 | 27 | 9 | 0.23 | 0 | -1.3 | -3.7* | 378* | 259
CCOC(=O)c1ccc(Oc2c(C)oc3c(CN4CCN(C)CC4)c(O)ccc3c2=O)cc1 | 7 | 8 | 2.1 | -9 | -0.19 | -4.4* | 405* | 250
SMILES | Ecoli WT expand | AP ELISA ortho | WNV NS2B-NS3 inh | tolC growth inh | M1 agonist | M1 antag | M1 antag confirm | mGluR4 antag
Cc1nnc(SCC(=O)N2CCN(S(=O)(=O)c3ccccc3)CC2)n1Cc1ccccc1 | 5 | 5 | -0.12 | -16 | -0.068 | -6.4* | 350* | 271
O=C(NC1CCN(Cc2ccccc2)CC1)C1COc2ccccc2O1 (stereo not given) | 2 | 4 | 2.7 | -11 | -0.023 | -4.5* | 377* | 252
Cc1cc(=O)oc(C)c1C(=O)NCCN1CCOCC1 | 30 | / | -0.13 | 7 | 0.6 | -1.4 | / | /
COCc1[nH]nc2c1C(c1ccsc1)C(C#N)=C(N)O2 (stereo not given) | 1 | 5 | -0.67 | -8 | -0.019 | -2.7* | 552 | 200
CC(C)NC(=O)C1(O)c2ccccc2NC(=O)N1c1ccc(Cl)c(Cl)c1 (stereo not given) | 5 | 2 | -0.79 | 6 | 0.73 | -1.9 | / | /
CCN(CC)CCCN1C(=O)C(O)=C(C(C)=O)C1c1ccc(OC)cc1OC (stereo not given) | / | -2 | -2.2 | 10 | -0.2 | 0.086 | / | /
COc1cccc(-c2csc(N3CCN(C(=O)Nc4ccccc4OC)CC3)n2)c1 | -9 | 2 | -0.72 | 27 | / | / | / | /
Cc1ccc(NC(=O)Cc2nc(CSc3nnc(-c4ccc5c(c4)OCO5)o3)cs2)cc1 | -11 | 18 | 0.11 | 14 | -0.05 | -0.43 | / | /
CCCn1c(SCC(=O)Nc2nnc(C)s2)nnc1-c1ccoc1C | -2 | 3 | 1.4 | -16 | -0.017 | -0.083 | / | /
CC1(C)Cc2c(sc3c2C2=NCCN2C=N3)CS1 | 2 | -8 | 0.12 | -6 | -0.36 | -5.4* | 411* | 254
O=C(OCCN1CCCCC1)c1ccc(O)cc1 | -3 | -1 | -0.47 | -11 | -0.032 | -0.56 | / | /
CCn1c(=N)n(CC(=O)c2ccco2)c2ccccc21 | 3 | -2 | 0.16 | -6 | -0.088 | -4* | 471 | 223
O=C(CNC1CCCCCC1)Nc1ccc(S(=O)(=O)NC2CC2)cc1 | 8 | -2 | -0.97 | -7 | -0.96 | -4.8* | 182* | 255
C=CCOn1c(=O)c(=O)n(OCc2ccccc2)c2ccccc21 | 11 | 2 | -1.2 | -4 | -0.28 | -2.6* | 632 | 256
CC(C)CN1C(=O)c2ccc(C(=O)Nc3ccccn3)cc2C1=O | -3 | 4 | -0.02 | 10 | 0.46 | -0.8 | / | /
CC1CCCN(C(=O)COC(=O)c2ccc[nH]c2=O)C1 (stereo not given) | 1 | / | / | / | / | / | / | /
CCC(C)C(=O)Nc1cc(C(=O)OC)cc(C(=O)OC)c1 (stereo not given) | 5 | 8 | -0.51 | -16 | -0.36 | -0.083 | / | /
CCCc1cc(-c2[nH]ncc2-c2ccc3c(c2)OCCCO3)c(O)cc1OC | 13 | / | / | / | / | / | / | /
Cc1ccc(S(=O)(=O)Cc2ccc(C(=O)N3CCCCCC3)o2)cc1 | 5 | -4 | 2.1 | -7 | -1.2 | -0.66 | / | /

Screening results as filed in PubChem BioAssay.
